Reference: PMC5769151 (Journal of medicinal chemistry, 2015)

What was measured:
μ opioid receptor (MOR) = type: binding
NK1R [1] = biological target: T1, NK1R (Homo sapiens, UniProt P25103); test: hNK1/CHO cell membrane radioligand binding assay; conditions: binding ratio human/rat NK1
Target sequence in this assay (P25103 whole entry): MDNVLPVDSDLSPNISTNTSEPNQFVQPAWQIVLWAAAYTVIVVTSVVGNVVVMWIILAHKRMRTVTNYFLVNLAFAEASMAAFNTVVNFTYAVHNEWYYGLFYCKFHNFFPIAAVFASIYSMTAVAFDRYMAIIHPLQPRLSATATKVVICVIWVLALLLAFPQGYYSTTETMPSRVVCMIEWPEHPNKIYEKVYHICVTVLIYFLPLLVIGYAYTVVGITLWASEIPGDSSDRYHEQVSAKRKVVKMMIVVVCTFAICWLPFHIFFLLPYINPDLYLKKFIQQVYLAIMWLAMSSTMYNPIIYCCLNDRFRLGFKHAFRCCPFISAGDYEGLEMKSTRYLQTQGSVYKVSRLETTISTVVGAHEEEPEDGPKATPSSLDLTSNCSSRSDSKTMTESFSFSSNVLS

GPI (MOR) = test: Guinea pig isolated ileum; type: cell-based; conditions: IC50 μ / IC50 δ
In short: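 Male Hartley guinea pig ileum LMMP (0.1 Hz, 0.4 ms) and male ICR mouse vasa deferentia (0.5 g tension, Mg-free Krebs, 37 °C, O2/CO2 95:5; 0.1 Hz single pulses, 2.0 ms), electrically stimulated at supramaximal voltage.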

GPI/LMMP (NK1R) = GPI/LMMP (NK1R) (Cavia porcellus, UniProt P30547); test: GPI/LMMP functional assay at NK1R; type: cell-based, guinea pig; conditions: at the concentration printed in the cell
Chain of GPI/LMMP (NK1R) (P30547 whole entry): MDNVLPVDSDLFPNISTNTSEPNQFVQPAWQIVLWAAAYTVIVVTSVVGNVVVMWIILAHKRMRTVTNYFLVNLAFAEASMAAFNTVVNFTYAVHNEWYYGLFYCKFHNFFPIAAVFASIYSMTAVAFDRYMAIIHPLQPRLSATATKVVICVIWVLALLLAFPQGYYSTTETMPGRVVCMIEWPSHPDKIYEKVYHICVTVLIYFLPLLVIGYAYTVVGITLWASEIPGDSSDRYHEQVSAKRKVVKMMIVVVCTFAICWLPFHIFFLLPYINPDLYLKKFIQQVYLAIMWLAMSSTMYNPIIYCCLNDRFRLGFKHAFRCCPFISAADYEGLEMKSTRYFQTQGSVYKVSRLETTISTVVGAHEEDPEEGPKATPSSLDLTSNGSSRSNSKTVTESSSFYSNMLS

MOR = MOR (Homo sapiens, UniProt P35372); type: cell-based
Chain of MOR (P35372 whole entry): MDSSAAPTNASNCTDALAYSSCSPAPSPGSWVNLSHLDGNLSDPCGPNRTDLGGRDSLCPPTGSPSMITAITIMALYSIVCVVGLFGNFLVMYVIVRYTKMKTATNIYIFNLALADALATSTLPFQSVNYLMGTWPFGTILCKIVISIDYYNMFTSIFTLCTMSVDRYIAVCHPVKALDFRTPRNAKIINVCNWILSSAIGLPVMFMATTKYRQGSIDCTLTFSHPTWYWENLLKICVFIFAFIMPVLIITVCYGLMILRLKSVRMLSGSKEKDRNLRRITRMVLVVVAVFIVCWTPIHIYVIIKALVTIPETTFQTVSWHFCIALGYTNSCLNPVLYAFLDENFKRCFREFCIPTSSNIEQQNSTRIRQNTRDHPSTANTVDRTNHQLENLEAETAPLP

NK1R [2] = biological target: T1, NK1R; type: cell-based
Target sequence in this assay (P25103 whole entry, species assumed): as the sequence (P25103 whole entry) above

For `Cc1cc(O)cc(C)c1C[C@H](N)C(=O)N[C@H](C)C(=O)NCC(=O)N[C@@H](Cc1ccccc1)C(=O)N1CCC[C@H]1C(=O)N[C@@H](CC(C)C)C(=O)N[C@@H](Cc1c[nH]c2ccccc12)C(=O)NCc1cc(C(F)(F)F)cc(C(F)(F)F)c1` [ligand 4], the “Ki^μ/Ki^δ” value (μ opioid receptor (MOR); binding ratio MOR/DOR) was 3/1, the “log[IC50±] (MOR)” value (μ opioid receptor (MOR); log IC50 from nonlinear regression, MOR binding) was −8.63 ± 0.04 and the “Ki^hNK1/Ki^rNK1” value (NK1R [1]) was 1/19. For the same molecule, the “GPI/MVD IC50 ratio” value (GPI (MOR)) was 26/1, the “GPI/LMMP (NK1R) agonism” value (GPI/LMMP (NK1R)) was “none at 100 nM” and the “MOR/DOR IC50 ratio (cAMP assay)” value (MOR) was 6/1. For the same molecule, the Kb (NK1R [2]) was 0.011 ± 0.01 µM.
